Source: ChEMBL document CHEMBL1150063, “Synergistic effect of flavones and flavonols against herpes simplex virus type 1 in cell culture. Comparison with the antiviral activity of propolis” (J Nat Prod, 1992)
≈ marks a conversion by molar mass, not a printed value.

Experiments:
[1] = Cytotoxicity against african green monkey Vero cells; format: cell-based; settings: chlorocebus sabaeus
Summary of the method: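 Uninfected Vero monolayers (ATCC CCL81; MEM with 10% newborn calf serum) in 25 cm2 flasks, 2.10^6 cells, four flasks per dilution, exposed to 0.05–5 mM in maintenance medium, diluted from DMSO stocks with MEM. After 96 h, morphology checked by microscopy; cells trypsinized and counted by trypan blue exclusion against untreated cultures. CC50 = concentration halving cell number.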

Human alphaherpesvirus 1 [2] = test: Antiviral activity against HSV1 in african green monkey Vero cells assessed as log reduction of virus titer at 48.3 ug/ml; format: functional
Summary of the method: (§1)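 Vero (ATCC CCL81) monolayers, confluent and 1 day old, in microtiter plates. Compound was diluted from DMSO stock into MEM and added just before infection with HSV-1 strain H 29 S at 100 TCID50/well. Each drug was tested in sextuplicate at 37° for 72 h. Wells were freeze-thawed 3 times, pooled and clarified, then titrated by limit dilution (CPE, TCID50/ml). Activity is the log10 titer reduction versus untreated controls.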

Human alphaherpesvirus 1 [3] = test: Antiviral activity against HSV1 in african green monkey Vero cells assessed as log reduction of virus titer at 60.4 ug/ml; format: functional; summary of the method: as §1
Human alphaherpesvirus 1 [4] = test: Antiviral activity against HSV1 in african green monkey Vero cells assessed as log reduction of virus titer at 72.5 ug/ml; format: functional; summary of the method: as §1
Human alphaherpesvirus 1 [5] = test: Antiviral activity against HSV1 in african green monkey Vero cells assessed as log reduction of virus titer at 5 ug/ml; format: functional; summary of the method: as §1
Human alphaherpesvirus 1 [6] = test: Antiviral activity against HSV1 in african green monkey Vero cells assessed as log reduction of virus titer at 10.1 ug/ml; format: functional; summary of the method: as §1
Human alphaherpesvirus 1 [7] = test: Antiviral activity against HSV1 in african green monkey Vero cells assessed as log reduction of virus titer at 10.8 ug/ml; format: functional; summary of the method: as §1
Human alphaherpesvirus 1 [8] = test: Antiviral activity against HSV1 in african green monkey Vero cells assessed as log reduction of virus titer at 20.3 ug/ml; format: functional; summary of the method: as §1
Human alphaherpesvirus 1 [9] = test: Antiviral activity against HSV1 in african green monkey Vero cells assessed as log reduction of virus titer at 30.5 ug/ml; format: functional; summary of the method: as §1
Human alphaherpesvirus 1 [10] = test: Antiviral activity against HSV1 in african green monkey Vero cells assessed as log reduction of virus titer at 40.6 ug/ml; format: functional; summary of the method: as §1
Human alphaherpesvirus 1 [11] = test: Antiviral activity against HSV1 in african green monkey Vero cells assessed as log reduction of virus titer at 5.4 ug/ml; format: functional; summary of the method: as §1
Human alphaherpesvirus 1 [12] = test: Antiviral activity against HSV1 in african green monkey Vero cells assessed as log reduction of virus titer at 21.6 ug/ml; format: functional; summary of the method: as §1
Human alphaherpesvirus 1 [13] = test: Antiviral activity against HSV1 in african green monkey Vero cells assessed as log reduction of virus titer at 32.4 ug/ml; format: functional; summary of the method: as §1
Human alphaherpesvirus 1 [14] = test: Antiviral activity against HSV1 in african green monkey Vero cells assessed as log reduction of virus titer at 1.4 ug/ml; format: functional; summary of the method: as §1
Human alphaherpesvirus 1 [15] = test: Antiviral activity against HSV1 in african green monkey Vero cells assessed as log reduction of virus titer at 2.8 ug/ml; format: functional; summary of the method: as §1
Human alphaherpesvirus 1 [16] = test: Antiviral activity against HSV1 in african green monkey Vero cells assessed as log reduction of virus titer at 22.9 ug/ml; format: functional; summary of the method: as §1
Human alphaherpesvirus 1 [17] = test: Antiviral activity against HSV1 in african green monkey Vero cells assessed as log reduction of virus titer at 34.3 ug/ml; format: functional; summary of the method: as §1
Human alphaherpesvirus 1 [18] = test: Antiviral activity against HSV1 in african green monkey Vero cells assessed as log reduction of virus titer at 45.7 ug/ml; format: functional; summary of the method: as §1
Human alphaherpesvirus 1 [19] = test: Antiviral activity against HSV1 in african green monkey Vero cells assessed as log reduction of virus titer at 12 ug/ml; format: functional; summary of the method: as §1
Human alphaherpesvirus 1 [20] = test: Antiviral activity against HSV1 in african green monkey Vero cells assessed as log reduction of virus titer at 24.1 ug/ml; format: functional; summary of the method: as §1
Human alphaherpesvirus 1 [21] = test: Antiviral activity against HSV1 in african green monkey Vero cells assessed as log reduction of virus titer at 36.2 ug/ml; format: functional; summary of the method: as §1
Human alphaherpesvirus 1 [22] = test: Antiviral activity against HSV1 in african green monkey Vero cells assessed as log reduction of virus titer at 15 ug/ml; format: functional; summary of the method: as §1
Human alphaherpesvirus 1 [23] = test: Antiviral activity against HSV1 in african green monkey Vero cells assessed as log reduction of virus titer at 5.7 ug/ml; format: functional; summary of the method: as §1
Human alphaherpesvirus 1 [24] = test: Antiviral activity against HSV1 in african green monkey Vero cells assessed as log reduction of virus titer at 11.4 ug/ml; format: functional; summary of the method: as §1
Human alphaherpesvirus 1 [25] = test: Antiviral activity against HSV1 in african green monkey Vero cells assessed as log reduction of virus titer at 10 ug/ml; format: functional; summary of the method: as §1

For O=c1c(O)c(-c2ccc(O)c(O)c2)oc2cc(O)cc(O)c12 [QUERCETIN], the CC50 [1] was 151 µg/mL (≈ 500 µM), the Activity (Human alphaherpesvirus 1 [2]) was 1.4 and the Activity (Human alphaherpesvirus 1 [3]) was 2. The Activity (Human alphaherpesvirus 1 [4]) was 2.3, the Activity (Human alphaherpesvirus 1 [5]) was 0 and the Activity (Human alphaherpesvirus 1 [6]) was 0.3.
In the case of O=c1cc(-c2ccccc2)oc2cc(O)cc(O)c12 [CHRYSIN], the CC50 [1] is reported as 76.2 µg/mL (≈ 300 µM), the Activity (Human alphaherpesvirus 1 [7]) is reported as 0.5 and the Activity (Human alphaherpesvirus 1 [8]) is reported as 0.5. It also gave an Activity (Human alphaherpesvirus 1 [9]) of 0.8, an Activity (Human alphaherpesvirus 1 [10]) of 1.1 and an Activity (Human alphaherpesvirus 1 [11]) of 0.25.
In the case of O=c1c(O)c(-c2ccccc2)oc2cc(O)cc(O)c12 [GALANGIN], the CC50 [1] is reported as 43.2 µg/mL (≈ 160 µM), the Activity (Human alphaherpesvirus 1 [7]) is reported as 2.3 and the Activity (Human alphaherpesvirus 1 [12]) is reported as 3.5.
In the case of O=c1cc(-c2ccc(O)cc2)oc2cc(O)cc(O)c12 [APIGENIN], the CC50 [1] is reported as 54 µg/mL (≈ 200 µM), the Activity (Human alphaherpesvirus 1 [12]) is reported as 1 and the Activity (Human alphaherpesvirus 1 [13]) is reported as 1.5. For the same molecule, the Activity (Human alphaherpesvirus 1 [14]) was 0.25 and the Activity (Human alphaherpesvirus 1 [15]) was 0.4.
For O=c1c(O)c(-c2ccc(O)cc2)oc2cc(O)cc(O)c12 [KAEMPFEROL], the CC50 [1] was 91.5 µg/mL (≈ 320 µM), the Activity (Human alphaherpesvirus 1 [16]) was 1.5 and the Activity (Human alphaherpesvirus 1 [17]) was 3.1. It also gave an Activity (Human alphaherpesvirus 1 [18]) of 3.5, an Activity (Human alphaherpesvirus 1 [19]) of 0.1 and an Activity (Human alphaherpesvirus 1 [20]) of 0.75. For the same molecule, the Activity (Human alphaherpesvirus 1 [21]) was 1.25.
O=c1cc(-c2ccc(O)c(O)c2)oc2cc(O)cc(O)c12 [LUTEOLIN] showed a CC50 [1] of 22.9 µg/mL (≈ 80 µM), an Activity (Human alphaherpesvirus 1 [22]) of 1.5 and an Activity (Human alphaherpesvirus 1 [23]) of 0.9. It also gave an Activity (Human alphaherpesvirus 1 [24]) of 2.2 and an Activity (Human alphaherpesvirus 1 [25]) of 1.
